Measured values of several laboratories.
Compare with care: the assays were run in different laboratories.
Organism: Plasmodium falciparum
Observed: parasite growth

SMILES	method	strain	time	setting	IC50
COc1cccc2c(=O)c(C)c(-c3ccc(Cc4ccc(OC(F)(F)F)cc4)cc3)[nH]c12	–	3D7	–	blood stage	> 0.35 µM
O=C(O)/C=C/C=C/c1cccc(Oc2cc(Cl)cc(Cl)c2)c1	SYBR Green	–	–	blood stage	54.1 µM
Clc1ccc2c(c1)nc(NCc1ccccn1)n2Cc1ccccc1	–	NF54	–	blood stage	> 10 µM
COc1cc(C)c(-c2ccc(O)c3c2C[C@@H](C)N[C@@H]3C)c2cccc(O)c12 (single isomer, unassigned)	SYBR Green	NF54	–	blood stage	0.0384 µM
Clc1ccc2c(nc(N3CCNCC3)n2Cc2ccccc2)c1Br	–	NF54	–	blood stage	0.071 µM
Cc1cccc(C(=O)O)c1NC(=O)c1cccc(-c2ccccc2)c1	resazurin	NF54	48 h	gametocyte	0.665 µM
COC(=O)c1ccc2c(c1)nc(C1CCNCC1)n2Cc1ccccc1	–	NF54	–	blood stage	3.83 µM
COc1ccccc1-c1ccccc1C(=O)Nc1c(C)cccc1C(=O)O	resazurin	NF54	48 h	gametocyte	> 10 µM
CN1CCC(NCc2cccc(-c3ccc(S(=O)(=O)NCc4ccccc4)cc3)c2)CC1	SYBR Green	–	–	blood stage	0.593 µM
CCCCCCCCCCCCCC(O)CC(O)CO (stereo not drawn)	–	W2	–	drug-resistant strain, blood stage	40.8 µg/mL
Brc1ccc2c(c1)nc(C1CCNCC1)n2Cc1ccccc1	–	NF54	–	blood stage	0.028 µM
O=C(Nc1ccnc(C(F)(F)F)c1)Nc1cccc2c1OC(F)(F)O2	–	NF54	–	blood stage	0.7 µM
FC(F)(F)c1ccc2c(c1)nc(N1CCNCC1)n2Cc1ccccc1	–	NF54	–	blood stage	0.31 µM
CCN(CC)CCCC(C)Nc1ccnc2cc(Cl)ccc12 (stereo not drawn)	LDH	–	–	–	0.206 µM
C/C=C/C=C/C=C/c1c(O)cc(CC=C(C)C)c(O)c1C=O	–	W2	72 h	drug-resistant strain, blood stage	1.1 µg/mL
O=C(Nc1cc(F)ccc1C(=O)O)c1ccc(-c2ccccc2)cc1	resazurin	NF54	48 h	gametocyte	0.105 µM
COC(=O)c1cccc(-c2nc3c(N4CCC(N5CCN(C)CC5)CC4)nccc3[nH]2)c1	–	NF54	–	blood stage	< 0.1 µM
O=C(Nc1c(F)cccc1C(=O)O)c1ccc(-c2ccccc2)cc1	–	NF54	48 h	blood stage	> 10 µM
CCc1ccc(C2=NC(=Cc3ccc(CCCCCCCCCC(C)O)[nH]3)C(OC)=C2)[nH]1 (stereo not drawn)	–	D6	–	blood stage	0.017 µM
CCN(CC)CCCC(C)Nc1ccnc2cc(Cl)ccc12 (stereo not drawn)	–	D6	72 h	blood stage	0.016 µg/mL

SMILES	method	strain	time	setting	IC50
Cc1ccc(-c2ccc3ncc4c(c3c2)n(-c2cccc(C(F)(F)F)c2)c(=O)n4C)cn1	resazurin	3D7	–	gametocyte	< 0.1 µM
C=CCCCCCCCCCCCC(O)CC(O)CO (stereo not drawn)	–	D6	–	blood stage	29.7 µg/mL
O=C(O)c1cc(F)ccc1NC(=O)c1ccccc1-c1ccccc1	resazurin	NF54	48 h	gametocyte	0.674 µM
C[C@@H]1CC[C@H]2[C@@H](C)C(=O)O[C@@H]3O[C@@]4(C)CC[C@@H]1[C@]32OO4	–	D6	72 h	blood stage	0.0047 µg/mL
NC(N)=Nc1ccc(-c2ccc(-c3ccc(N=C(N)N)c(Cl)c3)o2)cc1Cl	SYBR Green	–	–	blood stage	0.249 µM
Clc1ccc2c(c1)nc(NCCN1CCOCC1)n2Cc1ccccc1	–	NF54	–	blood stage	8.52 µM
Clc1ccc2c(N3CCN(CCCN4CCN(c5ccnc6cc(Cl)ccc56)CC4)CC3)ccnc2c1	–	–	–	blood stage	0.0258 µM
NCCCCNc1nc2cc(Cl)ccc2n1Cc1ccccc1	–	NF54	–	blood stage	1.34 µM
COC1=CC(c2cccn2C)=NC1=Cc1ccc(CCCCCCCCCC(C)O)[nH]1 (stereo not drawn)	–	D6	–	blood stage	2.33 µM
N=C(N)c1ccc(OCCCCCOc2ccc(C(=N)N)cc2)cc1	SYBR Green	–	–	blood stage	0.0056 µM
CN1CCN(C2CCN(c3nccc4[nH]c(-c5ccc(F)c(C(F)(F)F)c5)nc34)CC2)CC1	–	NF54	–	blood stage	< 0.1 µM
CO[C@H]1C[C@@H](C[C@H](C)[C@H]2CC(=O)[C@@H](C)/C=C(\C)[C@H](O)[C@H](OC)C(=O)[C@@H](C)C[C@@H](C)/C=C/C=C/C=C(\C)[C@H](OC)C[C@H]3CC[C@H](C)[C@](O)(O3)C(=O)C(=O)N3CCCC[C@@H]3C(=O)O2)CC[C@@H]1OCCO (racemic)	SYBR Green	–	–	blood stage	1.25 µM
C[C@@]12CC[C@@H](O)[C@]3(C)C4=CC(=O)OCC4=C[C@@H](OC1=O)C23 (stereo partly drawn)	–	W2	72 h	drug-resistant strain, blood stage	0.67 µg/mL
O=C(Nc1ccccc1-c1nc2c(C(=O)O)cccc2o1)c1ccccc1	SYBR Green	–	–	blood stage	75.8 µM
O=C1C(O)=C([C@H]2CC[C@H](c3ccc(Cl)cc3)CC2)C(=O)c2ccccc21	–	3D7	72 h	blood stage	0.0004 µM
N=C(N)NCCCCC(=O)Nc1cc(C(F)(F)F)cc(NC(=O)c2cc(C(=O)Nc3cc(C(F)(F)F)cc(NC(=O)CCCCNC(=N)N)c3O[C@@H]3CCNC3)ncn2)c1O[C@@H]1CCNC1	SYBR Green	–	–	blood stage	0.67 µM
Fc1cc(F)cc(-c2nc3c(N4CCC(CN5CCN(CC(F)(F)F)CC5)CC4)nccc3[nH]2)c1	–	NF54	–	blood stage	< 0.1 µM
Cc1cc(NCCc2ccccc2)nc(N=C(N)Nc2ccc(Cl)cc2)n1	SYBR Green	–	–	blood stage	0.28 µM
C[C@@H]1CC[C@H]2[C@@H](C)C(=O)O[C@@H]3O[C@@]4(C)CC[C@@H]1[C@]32OO4	–	W2	–	drug-resistant strain, blood stage	0.015 µM
